From ChEMBL document CHEMBL3286116, “Synthesis, biological evaluation and structure-activity correlation study of a series of imidazol-based compounds as Candida albicans inhibitors” (Eur J Med Chem, 2014)
Values after ≈ are worked out from the molar mass of the structure shown.

Assays:
Type in all cases: functional
[1] = system: Cryptococcus neoformans; test: Antifungal activity against Cryptococcus neoformans PMC 2123 after 72 hrs by CLSI broth microdilution method; conditions: PMC 2123, 72 h
How it was run: (§1)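 Cryptococcus neoformans tested by CLSI broth microdilution in RPMI 1640, with serial two-fold dilutions from DMSO stocks at 100× the top concentration, final 0.125–64. Inoculum was 1.0–1.5 × 10^3 cells mL−1 at 35 °C, with growth read at 72 h. MIC is the lowest concentration with ≥50% growth inhibition versus control. Median of five replicates, plus geometric mean.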

[2] = system: Candida albicans; test: Antifungal activity against Candida albicans ATCC 10231 after 48 hrs by CLSI broth microdilution method; conditions: ATCC 10231, 48 h
How it was run: (§2)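 Yeast CLSI broth microdilution (M27-A3). Compounds dissolved in DMSO at 100× the top test concentration, then diluted as serial two-fold dilutions in RPMI 1640 to final 0.125–64. Inoculum was 1.0–1.5 × 10^3 cells mL−1, incubated at 35 °C and read for growth at 48 h. MIC is the lowest concentration giving ≥50% growth inhibition versus growth control. Reported as the median of five replicates and as the geometric mean.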

[3] = system: Nannizzia gypsea; test: Antifungal activity against Microsporum gypseum PMC 7303 after 72 hrs by CLSI broth microdilution method; conditions: PMC 7303, 72 h
How it was run: (§3)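 Dermatophytes tested by CLSI broth microdilution for filamentous fungi (M38-A2). Serial two-fold dilutions of DMSO-dissolved compound in RPMI 1640, final 0.125–64. Inoculum was 0.4–5 × 10^4 CFU mL−1, incubated at 35 °C and read at 72 h. MIC80 is the lowest concentration giving ≥80% growth inhibition versus growth control. Median of five replicates, plus geometric mean.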

[4] = system: Candida albicans; test: Antifungal activity against Candida albicans ATCC 10261 after 48 hrs by CLSI broth microdilution method; conditions: ATCC 10261, 48 h; how it was run: as §2
[5] = system: Trichophyton mentagrophytes; test: Antifungal activity against Trichophyton mentagrophytes PMC 6509 after 72 hrs by CLSI broth microdilution method; conditions: PMC 6509, 72 h; how it was run: as §3
[6] = system: Nakaseomyces glabratus; test: Antifungal activity against Candida glabrata PMC 0805 after 48 hrs by CLSI broth microdilution method; conditions: PMC 0805, 48 h; how it was run: as §2
[7] = system: Cryptococcus neoformans; test: Antifungal activity against Cryptococcus neoformans PMC 2103 after 72 hrs by CLSI broth microdilution method; conditions: PMC 2103, 72 h; how it was run: as §1
[8] = system: Candida tropicalis; test: Antifungal activity against Candida tropicalis PMC 0910 after 48 hrs by CLSI broth microdilution method; conditions: PMC 0910, 48 h; how it was run: as §2
[9] = system: Trichophyton mentagrophytes; test: Antifungal activity against Trichophyton mentagrophytes PMC 6503 after 72 hrs by CLSI broth microdilution method; conditions: PMC 6503, 72 h; how it was run: as §3
[10] = system: Trichophyton mentagrophytes; test: Antifungal activity against Trichophyton mentagrophytes PMC 6531 after 72 hrs by CLSI broth microdilution method; conditions: PMC 6531, 72 h; how it was run: as §3
[11] = system: Trichophyton mentagrophytes; test: Antifungal activity against Trichophyton mentagrophytes PMC 6515 after 72 hrs by CLSI broth microdilution method; conditions: PMC 6515, 72 h; how it was run: as §3
[12] = system: Cryptococcus neoformans; test: Antifungal activity against Cryptococcus neoformans PMC 2102 after 72 hrs by CLSI broth microdilution method; conditions: PMC 2102, 72 h; how it was run: as §1
[13] = system: Pichia kudriavzevii; test: Antifungal activity against Candida krusei PMC 0613 after 48 hrs by CLSI broth microdilution method; conditions: PMC 0613, 48 h; how it was run: as §2
[14] = system: Candida parapsilosis; test: Antifungal activity against Candida parapsilosis DSM 11224 after 48 hrs by CLSI broth microdilution method; conditions: Lodderomyces parapsilosis, DSM 11224, 48 h; how it was run: as §2
[15] = system: Candida albicans; test: Antifungal activity against Candida albicans ATCC 20891 after 48 hrs by CLSI broth microdilution method; conditions: ATCC 20891, 48 h; how it was run: as §2
[16] = system: Cryptococcus neoformans; test: Antifungal activity against Cryptococcus neoformans PMC 2111 after 72 hrs by CLSI broth microdilution method; conditions: PMC 2111, 72 h; how it was run: as §1
[17] = system: Candida albicans; test: Antifungal activity against Candida albicans PMC 1011 after 48 hrs by CLSI broth microdilution method; conditions: PMC 1011, 48 h; how it was run: as §2
[18] = system: Trichophyton mentagrophytes; test: Antifungal activity against Trichophyton mentagrophytes PMC 6552 after 72 hrs by CLSI broth microdilution method; conditions: PMC 6552, 72 h; how it was run: as §3
[19] = system: Nannizzia gypsea; test: Antifungal activity against Microsporum gypseum PMC 7331 after 72 hrs by CLSI broth microdilution method; conditions: PMC 7331, 72 h; how it was run: as §3
[20] = system: Candida albicans; test: Antifungal activity against Candida albicans ATCC 90028 after 48 hrs by CLSI broth microdilution method; conditions: ATCC 90028, 48 h; how it was run: as §2
[21] = system: Candida albicans; test: Antifungal activity against Candida albicans ATCC 76615 after 48 hrs by CLSI broth microdilution method; conditions: ATCC 76615, 48 h; how it was run: as §2
[22] = system: Cryptococcus neoformans; test: Antifungal activity against Cryptococcus neoformans PMC 2107 after 72 hrs by CLSI broth microdilution method; conditions: PMC 2107, 72 h; how it was run: as §1
[23] = system: Pichia kudriavzevii; test: Antifungal activity against Candida krusei DSM 6128 after 48 hrs by CLSI broth microdilution method; conditions: DSM 6128, 48 h; how it was run: as §2
[24] = system: Candida tropicalis; test: Antifungal activity against Candida tropicalis DSM 11953 after 48 hrs by CLSI broth microdilution method; conditions: DSM 11953, 48 h; how it was run: as §2
[25] = system: Cryptococcus neoformans; test: Antifungal activity against Cryptococcus neoformans DSM 11959 after 72 hrs by CLSI broth microdilution method; conditions: DSM 11959, 72 h; how it was run: as §1
[26] = system: Candida albicans; test: Antifungal activity against Candida albicans ATCC 3153 after 48 hrs by CLSI broth microdilution method; conditions: ATCC 3153, 48 h; how it was run: as §2
[27] = system: Cryptococcus neoformans; test: Antifungal activity against Cryptococcus neoformans PMC 2136 after 72 hrs by CLSI broth microdilution method; conditions: PMC 2136, 72 h; how it was run: as §1
[28] = system: Candida albicans; test: Antifungal activity against Candida albicans ATCC 24433 after 48 hrs by CLSI broth microdilution method; conditions: ATCC 24433, 48 h; how it was run: as §2
[29] = system: Candida parapsilosis; test: Antifungal activity against Candida parapsilosis ATCC 22019 after 48 hrs by CLSI broth microdilution method; conditions: Lodderomyces parapsilosis, ATCC 22019, 48 h; how it was run: as §2
[30] = system: Cryptococcus neoformans; test: Antifungal activity against Cryptococcus neoformans PMC 2115 after 72 hrs by CLSI broth microdilution method; conditions: PMC 2115, 72 h; how it was run: as §1
[31] = system: Nannizzia gypsea; test: Antifungal activity against Microsporum gypseum DSM 3824 after 72 hrs by CLSI broth microdilution method; conditions: DSM 3824, 72 h; how it was run: as §3
[32] = system: Trichophyton mentagrophytes; test: Antifungal activity against Trichophyton mentagrophytes DSM 4870 after 72 hrs by CLSI broth microdilution method; conditions: DSM 4870, 72 h; how it was run: as §3
[33] = system: Nakaseomyces glabratus; test: Antifungal activity against Candida glabrata PMC 0807 after 48 hrs by CLSI broth microdilution method; conditions: PMC 0807, 48 h; how it was run: as §2
[34] = system: Nakaseomyces glabratus; test: Antifungal activity against Candida glabrata PMC 0850R after 48 hrs by CLSI broth microdilution method; how it was run: as §2
[35] = system: Candida albicans; test: Antifungal activity against Candida albicans PMC 1041R after 48 hrs by CLSI broth microdilution method; how it was run: as §2
[36] = system: Nakaseomyces glabratus; test: Antifungal activity against Candida glabrata PMC 0851R after 48 hrs by CLSI broth microdilution method; how it was run: as §2
[37] = system: Nakaseomyces glabratus; test: Antifungal activity against Candida glabrata PMC 0853R after 48 hrs by CLSI broth microdilution method; how it was run: as §2
[38] = system: Candida albicans; test: Antifungal activity against Candida albicans PMC 1042R after 48 hrs by CLSI broth microdilution method; how it was run: as §2
[39] = system: Nakaseomyces glabratus; test: Antifungal activity against Candida glabrata PMC 0852R after 48 hrs by CLSI broth microdilution method; how it was run: as §2
[40] = system: Candida albicans; test: Antifungal activity against Candida albicans PMC 1040R after 48 hrs by CLSI broth microdilution method; how it was run: as §2

Compound | MIC50 [1] | MIC50 [2] | MIC80 [3] | MIC50 [4] | MIC80 [5] | MIC50 [6] | MIC50 [7] | MIC50 [8] | MIC80 [9] | MIC80 [10] | MIC80 [11] | MIC50 [12] | MIC50 [13] | MIC50 [14] | MIC50 [15] | MIC50 [16] | MIC50 [17] | MIC80 [18] | MIC80 [19] | MIC50 [20] | further results
O=C(OC(Cn1ccnc1)c1ccc(F)cc1)N1CCN(c2ncccc2[N+](=O)[O-])CC1 (stereo not drawn) | 16 µg/mL (≈ 36.3 µM) | 16 µg/mL (≈ 36.3 µM) | 64 µg/mL (≈ 145 µM) | 8 µg/mL (≈ 18.2 µM) | 64 µg/mL (≈ 145 µM) | 8 µg/mL (≈ 18.2 µM) | 2 µg/mL (≈ 4.54 µM) | 16 µg/mL (≈ 36.3 µM) | 32 µg/mL (≈ 72.7 µM) | 32 µg/mL (≈ 72.7 µM) | 32 µg/mL (≈ 72.7 µM) | 8 µg/mL (≈ 18.2 µM) | 4 µg/mL (≈ 9.08 µM) | 2 µg/mL (≈ 4.54 µM) | 8 µg/mL (≈ 18.2 µM) | 8 µg/mL (≈ 18.2 µM) | 4 µg/mL (≈ 9.08 µM) | 32 µg/mL (≈ 72.7 µM) | 32 µg/mL (≈ 72.7 µM) | 4 µg/mL (≈ 9.08 µM) | MIC50 [21]: 64 µg/mL (≈ 145 µM); MIC50 [22]: 1 µg/mL (≈ 2.27 µM); MIC50 [23]: 16 µg/mL (≈ 36.3 µM); MIC50 [24]: 32 µg/mL (≈ 72.7 µM); MIC50 [25]: 4 µg/mL (≈ 9.08 µM); MIC50 [26]: 16 µg/mL (≈ 36.3 µM); MIC50 [27]: 2 µg/mL (≈ 4.54 µM); MIC50 [28]: 8 µg/mL (≈ 18.2 µM); MIC50 [29]: 16 µg/mL (≈ 36.3 µM); MIC50 [30]: 16 µg/mL (≈ 36.3 µM); MIC80 [31]: 32 µg/mL (≈ 72.7 µM); MIC80 [32]: 32 µg/mL (≈ 72.7 µM); MIC50 [33]: 32 µg/mL (≈ 72.7 µM)
OC(Cn1cncn1)(Cn1cncn1)c1ccc(F)cc1F [FLUCONAZOLE] | 2 µg/mL (≈ 6.53 µM) | 2 µg/mL (≈ 6.53 µM) | 16 µg/mL (≈ 52.2 µM) | 4 µg/mL (≈ 13.1 µM) | 1 µg/mL (≈ 3.27 µM) | 1 µg/mL (≈ 3.27 µM) | 2 µg/mL (≈ 6.53 µM) | 4 µg/mL (≈ 13.1 µM) | 2 µg/mL (≈ 6.53 µM) | 4 µg/mL (≈ 13.1 µM) | 8 µg/mL (≈ 26.1 µM) | 4 µg/mL (≈ 13.1 µM) | 8 µg/mL (≈ 26.1 µM) | 1 µg/mL (≈ 3.27 µM) | 1 µg/mL (≈ 3.27 µM) | 1 µg/mL (≈ 3.27 µM) | 0.25 µg/mL (≈ 0.816 µM) | 8 µg/mL (≈ 26.1 µM) | 16 µg/mL (≈ 52.2 µM) | 0.5 µg/mL (≈ 1.63 µM) | MIC50 [34]: 32 µg/mL (≈ 104 µM); MIC50 [35]: 32 µg/mL (≈ 104 µM); MIC50 [36]: 128 µg/mL (≈ 418 µM); MIC50 [21]: 0.5 µg/mL (≈ 1.63 µM); MIC50 [37]: 32 µg/mL (≈ 104 µM); MIC50 [22]: 1 µg/mL (≈ 3.27 µM); MIC50 [23]: 16 µg/mL (≈ 52.2 µM); MIC50 [24]: 1 µg/mL (≈ 3.27 µM); MIC50 [25]: 2 µg/mL (≈ 6.53 µM); MIC50 [38]: 16 µg/mL (≈ 52.2 µM); MIC50 [26]: 16 µg/mL (≈ 52.2 µM); MIC50 [39]: 16 µg/mL (≈ 52.2 µM); MIC50 [27]: 2 µg/mL (≈ 6.53 µM); MIC50 [40]: 512 µg/mL (≈ 1670 µM); MIC50 [28]: 0.5 µg/mL (≈ 1.63 µM); MIC50 [29]: 2 µg/mL (≈ 6.53 µM); MIC50 [30]: 4 µg/mL (≈ 13.1 µM); MIC80 [31]: 16 µg/mL (≈ 52.2 µM); MIC80 [32]: 16 µg/mL (≈ 52.2 µM); MIC50 [33]: 16 µg/mL (≈ 52.2 µM)
